Measurements reported in publication PMC4928098 (NeuroImage, 2016).
Read-outs that look alike come from different tables or passages of the source.

Assays:
P-gp (ABCB1) = P-gp (ABCB1) (Homo sapiens, UniProt P08183); type: cell-based; conditions: for Percent Inhibition (%) of the fluorescent substrate: P-gp, rhodamine-123 efflux, human cancer cells
In short: (§1)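 Human cancer cells overexpressing a transporter, plus parental cells, were analysed by flow cytometry for efflux of a fluorescent probe: rhodamine-123 for P-gp, mitoxantrone for BCRP, calcein-AM for MRP1. Conditions were untreated parental cells, expressing cells with a transporter-specific inhibitor, expressing cells with test compound at 20 or 50 µM, and untreated expressing cells. Fluorescence was recorded on 10,000 cells and expressed as percent inhibition.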

P-gp [1] = conditions: rats pretreated with tariquidar; ref Choi et al., 2016; cited from earlier work
MRP1 (ABCC1) = MRP1 (ABCC1) (Homo sapiens, UniProt P33527); type: cell-based; conditions: for Percent Inhibition (%) of the fluorescent substrate: Mrp1, calcein-AM efflux, human cancer cells
MRP1 (ABCC1), sequence (P33527 whole entry): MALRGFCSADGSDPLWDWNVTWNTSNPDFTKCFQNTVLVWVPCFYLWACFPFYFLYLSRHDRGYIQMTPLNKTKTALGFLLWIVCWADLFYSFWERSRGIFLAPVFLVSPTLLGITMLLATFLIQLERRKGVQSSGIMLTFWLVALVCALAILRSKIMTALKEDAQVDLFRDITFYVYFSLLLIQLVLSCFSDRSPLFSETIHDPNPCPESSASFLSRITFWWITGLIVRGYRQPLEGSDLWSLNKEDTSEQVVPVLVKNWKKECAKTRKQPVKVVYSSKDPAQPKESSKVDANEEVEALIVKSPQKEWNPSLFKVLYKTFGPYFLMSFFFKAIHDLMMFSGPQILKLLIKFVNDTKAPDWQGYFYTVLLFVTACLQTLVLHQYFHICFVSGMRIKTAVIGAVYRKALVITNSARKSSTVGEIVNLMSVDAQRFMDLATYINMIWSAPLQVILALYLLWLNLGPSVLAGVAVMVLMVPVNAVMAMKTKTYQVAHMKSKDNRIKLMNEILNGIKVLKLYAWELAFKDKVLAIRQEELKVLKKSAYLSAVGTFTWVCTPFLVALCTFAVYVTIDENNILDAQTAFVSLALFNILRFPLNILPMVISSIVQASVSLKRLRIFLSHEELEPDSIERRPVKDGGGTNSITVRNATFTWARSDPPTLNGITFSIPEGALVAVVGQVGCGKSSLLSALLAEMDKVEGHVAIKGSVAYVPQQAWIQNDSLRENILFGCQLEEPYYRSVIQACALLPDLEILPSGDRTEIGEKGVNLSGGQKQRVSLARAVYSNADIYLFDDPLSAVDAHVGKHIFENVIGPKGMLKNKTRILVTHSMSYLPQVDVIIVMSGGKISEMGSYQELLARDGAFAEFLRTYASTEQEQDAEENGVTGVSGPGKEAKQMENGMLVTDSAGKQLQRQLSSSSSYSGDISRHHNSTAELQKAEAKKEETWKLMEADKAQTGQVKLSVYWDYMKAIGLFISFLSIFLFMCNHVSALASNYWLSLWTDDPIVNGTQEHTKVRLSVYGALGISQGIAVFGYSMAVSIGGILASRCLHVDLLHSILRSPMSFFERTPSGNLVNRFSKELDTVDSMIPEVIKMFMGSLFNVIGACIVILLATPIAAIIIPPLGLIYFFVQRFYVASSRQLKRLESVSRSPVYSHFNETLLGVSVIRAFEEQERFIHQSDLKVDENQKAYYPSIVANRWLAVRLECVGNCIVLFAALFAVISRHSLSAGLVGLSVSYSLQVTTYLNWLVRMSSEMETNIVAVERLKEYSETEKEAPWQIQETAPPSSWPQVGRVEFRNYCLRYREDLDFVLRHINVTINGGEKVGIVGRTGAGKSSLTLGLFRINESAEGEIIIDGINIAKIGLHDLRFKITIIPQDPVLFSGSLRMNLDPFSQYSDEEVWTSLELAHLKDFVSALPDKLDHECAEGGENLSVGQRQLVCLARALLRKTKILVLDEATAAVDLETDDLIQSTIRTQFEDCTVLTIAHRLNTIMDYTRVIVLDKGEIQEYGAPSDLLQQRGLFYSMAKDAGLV
In short: as §1

BCRP (ABCG2) = target: T1, BCRP (ABCG2) (Homo sapiens, UniProt Q9UNQ0); type: cell-based; conditions: for Percent Inhibition (%) of the fluorescent substrate: BCRP, mitoxantrone efflux, human cancer cells
T1 sequence (Q9UNQ0 1-655): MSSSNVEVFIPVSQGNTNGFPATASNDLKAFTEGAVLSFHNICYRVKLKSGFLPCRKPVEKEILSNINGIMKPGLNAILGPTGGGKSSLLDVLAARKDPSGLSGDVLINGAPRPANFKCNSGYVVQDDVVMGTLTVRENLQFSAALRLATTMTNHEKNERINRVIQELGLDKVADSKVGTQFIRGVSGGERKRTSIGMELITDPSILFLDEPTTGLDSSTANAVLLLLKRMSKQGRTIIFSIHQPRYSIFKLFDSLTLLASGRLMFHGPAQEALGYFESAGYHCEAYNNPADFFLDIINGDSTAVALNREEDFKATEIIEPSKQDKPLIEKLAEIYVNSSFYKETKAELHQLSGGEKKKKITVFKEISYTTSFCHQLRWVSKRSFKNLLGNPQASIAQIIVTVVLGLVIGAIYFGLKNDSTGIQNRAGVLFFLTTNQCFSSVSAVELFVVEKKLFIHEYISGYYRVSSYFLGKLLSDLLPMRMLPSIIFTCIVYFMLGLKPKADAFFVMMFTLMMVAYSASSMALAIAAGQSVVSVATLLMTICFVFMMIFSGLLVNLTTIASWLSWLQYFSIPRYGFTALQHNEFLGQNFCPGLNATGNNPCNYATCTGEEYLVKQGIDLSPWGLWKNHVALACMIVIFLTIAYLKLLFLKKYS
In short: as §1

P-gp [2] = target: P-gp (Homo sapiens, UniProt P08183); assay: Human PET imaging at baseline and during tariquidar infusion; type: in vivo
P-gp (Homo sapiens, UniProt P08183), sequence (P08183 whole entry, the tested form may be a part): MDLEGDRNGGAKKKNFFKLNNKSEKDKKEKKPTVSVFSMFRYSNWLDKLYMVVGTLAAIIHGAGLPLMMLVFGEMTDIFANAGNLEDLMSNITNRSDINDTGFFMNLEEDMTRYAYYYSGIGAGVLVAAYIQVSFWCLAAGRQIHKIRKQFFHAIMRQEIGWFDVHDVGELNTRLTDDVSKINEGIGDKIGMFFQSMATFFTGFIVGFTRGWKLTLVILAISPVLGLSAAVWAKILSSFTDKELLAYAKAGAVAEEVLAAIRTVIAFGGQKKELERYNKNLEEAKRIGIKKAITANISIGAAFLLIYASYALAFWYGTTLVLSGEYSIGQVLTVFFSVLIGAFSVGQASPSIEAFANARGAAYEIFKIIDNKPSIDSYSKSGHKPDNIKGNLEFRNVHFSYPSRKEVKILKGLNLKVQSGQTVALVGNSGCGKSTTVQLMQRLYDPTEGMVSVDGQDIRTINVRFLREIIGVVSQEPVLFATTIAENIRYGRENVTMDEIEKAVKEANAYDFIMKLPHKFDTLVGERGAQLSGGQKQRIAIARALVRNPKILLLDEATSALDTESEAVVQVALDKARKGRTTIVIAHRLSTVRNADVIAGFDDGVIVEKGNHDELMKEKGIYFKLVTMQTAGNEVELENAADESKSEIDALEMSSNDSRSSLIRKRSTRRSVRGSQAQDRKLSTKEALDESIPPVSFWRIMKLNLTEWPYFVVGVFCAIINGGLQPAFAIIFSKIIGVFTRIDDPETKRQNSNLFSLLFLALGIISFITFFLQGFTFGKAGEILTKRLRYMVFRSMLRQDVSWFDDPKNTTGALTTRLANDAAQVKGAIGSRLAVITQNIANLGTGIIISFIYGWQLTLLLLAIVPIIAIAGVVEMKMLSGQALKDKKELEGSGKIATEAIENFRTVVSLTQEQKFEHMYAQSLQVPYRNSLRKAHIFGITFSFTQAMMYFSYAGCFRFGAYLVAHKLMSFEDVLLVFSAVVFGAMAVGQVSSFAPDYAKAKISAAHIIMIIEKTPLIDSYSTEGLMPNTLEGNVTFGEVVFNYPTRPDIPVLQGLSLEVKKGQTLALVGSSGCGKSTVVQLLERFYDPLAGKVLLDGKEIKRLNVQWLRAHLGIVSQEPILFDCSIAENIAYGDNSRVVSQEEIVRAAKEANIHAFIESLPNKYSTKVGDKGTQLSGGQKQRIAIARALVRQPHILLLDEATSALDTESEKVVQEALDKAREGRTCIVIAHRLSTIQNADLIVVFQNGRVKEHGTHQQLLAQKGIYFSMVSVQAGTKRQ
In short: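 Radioligand was given as a 376 ± 8 MBq bolus, followed by a 2-h dynamic PET with arterial sampling and HPLC metabolite separation. VT came from a three-tissue model including the acid metabolite, in six central regions. Paired one-tailed t-test.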

P-gp [3] = target: P-gp (Mus musculus, UniProt P21447); assay: Ex vivo brain to plasma ratio of parent radioligand in P-gp knockout mice; conditions: P-gp KO mice, 30 min after iv injection, n=3
In short: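 Wild-type, P-gp KO, BCRP KO and P-gp/BCRP KO mice (n=3 per group, 25.3 ± 1.2 g) were anesthetised with 1.5% isoflurane in oxygen. Radioligand (166 ± 49 µCi; 826 ± 205 mCi/µmol) was given iv via tail-vein cannula. At 30 min, blood was taken by cardiac puncture and brain excised. Parent was quantified by reversed-phase radio-HPLC with γ-counting. Brain/plasma parent ratios were compared across groups (mean ± SEM).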

[4] = humans, ref Ryu et al., 2007, cited from earlier work

P-gp (ABCB1), sequence (P08183 whole entry): as the sequence (P08183 whole entry, the tested form may be a part) above

In the case of `CNC(=O)C(CCN1CCC(O)(c2ccc(Cl)cc2)CC1)(c1ccccc1)c1ccccc1` [dLop, desmethyl-loperamide, reference compound], the “Percent Inhibition (%) of the fluorescent substrate” value (“Percent Inhibition (%)” for short) (P-gp (ABCB1); 20 uM) is reported as 10.0% and the “Percent Inhibition (%)” value (P-gp (ABCB1); 50 uM) is reported as 25.0%.
In the case of `COc1ccccc1N1CCN(CCN(C(=O)C2CCC(C[18F])CC2)c2ccccn2)CC1` (stereo not shown) [^18F-Mefway], the “Increase of brain uptake after tariquidar pretreatment” value (P-gp [1]) is listed as 1.6 fold.
For `COc1ccccc1N1CCN(CCN(C(=O)c2ccc(F)cc2)c2ccccn2)CC1` [MPPF, reference compound], the “Percent Inhibition (%)” value (MRP1 (ABCC1); 20 uM) was 13.1% and the “Percent Inhibition (%)” value (MRP1 (ABCC1); 50 uM) was 19.9%.
With `COc1ccccc1N1CCN(CCN(C(=O)C2CCC(F)CC2)c2ccccn2)CC1` (stereo not shown) [FCWAY] the “Percent Inhibition (%)” value (P-gp (ABCB1); 20 uM) was 0.8%, the “Percent Inhibition (%)” value (P-gp (ABCB1); 50 uM) was 4.0% and the “Substrate status for transporter (in vitro substrate inhibition)” value (P-gp (ABCB1); P-gp overexpressing human cancer cells) was “weak substrate”. For the same compound, the “Percent Inhibition (%)” value (MRP1 (ABCC1); 20 uM) was 3.1%, the “Percent Inhibition (%)” value (MRP1 (ABCC1); 50 uM) was 5.4% and the “Substrate status for transporter (in vitro substrate inhibition)” value (MRP1 (ABCC1); MRP1 overexpressing human cancer cells) was “weak substrate”. For the same compound, the “Percent Inhibition (%)” value (BCRP (ABCG2); 20 uM) was 6.8%, the “Percent Inhibition (%)” value (BCRP (ABCG2); 50 uM) was 8.6% and the “Substrate status for transporter (in vitro substrate inhibition)” value (BCRP (ABCG2); BCRP overexpressing human cancer cells) was “weak substrate”.
With `O=C(O)[C@H]1CC[C@H]([18F])CC1` [^18F-FC] the “Estimated concentration in brain as percent of that of the parent radioligand” value (P-gp [2]; during most of the scan, radiometabolite) was 2–3% and the “Concentration in brain compared to the total radioactivity” value (P-gp [2]; estimated by compartmental modeling, radiometabolite) was ~ 5%.
In the case of `COc1ccccc1N1CCN(CCN(C(=O)C2CCC([18F])CC2)c2ccccn2)CC1` (stereo not shown) [^18F-FCWAY], the “Brain uptake (brain to plasma ratio) in comparison to wild type mice” value (P-gp [3]) is reported as “increased”, the “Peak brain radioactivity uptake” value (P-gp [2]; baseline, after bolus injection, healthy subjects) is reported as “around 3 SUV” and the “Change of non-displaceable binding potential (BPND) after tariquidar” value (P-gp [2]; i.v. tariquidar treatment, n=8) is reported as “changed insignificantly”. For the same compound, the “Increase in mean distribution volume (VT) with tariquidar treatment” value (P-gp [2]; tariquidar 2 or 4 mg/kg iv infusion, six brain regions, n=8) was 60–100%, the “Time of peak uptake in brain” value ([4]; with disulfiram administration) was “five to seven” and the “Time of peak in brain after injection” value ([4]; without disulfiram) was “one to three”.
